# Assay results: PMC7311271 (Nature chemical biology, 2020)
# Assays:
# recombinant human G6PD = recombinant human G6PD (Homo sapiens, UniProt P11413); assay: G6PD diaphorase-coupled enzymatic assay; format: biochemical
# Summary of the method: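 Recombinant human G6PD was expressed in E. coli with an N-terminal His6 tag, purified on Ni, thrombin-cleaved and size-excluded. Reactions started with 1 mM G6P at 30 °C, read each minute (ex 530/em 590 nm). RFU/min was normalised to no-compound wells, and IC50 came from a 4-parameter fit.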
# [1] = system: G6PD cellular activity in HepG2 cells; assay: 6-pg levels in HepG2 cells; format: cell-based, human
# Summary of the method: (§1)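 Adherent HepG2 or HCT116 cells were grown to 80% confluency in 6-well plates, then given fresh medium containing the test compound over a dose range. They were incubated 2 h at 37 °C, 5% CO2. Metabolites were extracted ~30 min at −20 °C, scraped and centrifuged (15 min, 16,000 rpm, 4 °C). Supernatants were analysed by LC-MS for 6-pg, NADPH and NADP+ (n = 3).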
# [2] = system: G6PD cellular activity in HCT116-mPgd cells; assay: 6-pg levels in HCT116-mPgd cells; format: cell-based, human; conditions: dose response, compared with DHEA
# [3] = system: G6PD cellular activity in HCT116 cells; assay: NADPH active hydride 2H-labeling from [1-2H]-glucose in HCT116 cells; format: cell-based, human
# Summary of the method: (§2)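 HCT116 cells were incubated 2 h at 37 °C, 5% CO2 in medium containing [1-2H]-glucose tracer plus increasing doses of the test compound. Read-out was 2H transfer to the NADPH active hydride or to free palmitic acid, measured by LC-MS; dose-response curves, n = 3.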
# [4] = system: G6PD cellular activity in HCT116 cells; assay: Free palmitic acid; format: cell-based, human; conditions: dose response
# Summary of the method: as §2
# HCT116 and HepG2 cells = assay: NADPH pools and NADP+/NADPH ratio in HCT116 and HepG2 cells; format: cell-based, human
# Summary of the method: as §1
# G6PD in HepG2 lysates = G6PD in HepG2 lysates (Homo sapiens, UniProt P11413); assay: Cellular thermal shift assay; format: binding; conditions: 50 μM, up to 56 °C
# Chain of G6PD in HepG2 lysates (P11413 whole entry): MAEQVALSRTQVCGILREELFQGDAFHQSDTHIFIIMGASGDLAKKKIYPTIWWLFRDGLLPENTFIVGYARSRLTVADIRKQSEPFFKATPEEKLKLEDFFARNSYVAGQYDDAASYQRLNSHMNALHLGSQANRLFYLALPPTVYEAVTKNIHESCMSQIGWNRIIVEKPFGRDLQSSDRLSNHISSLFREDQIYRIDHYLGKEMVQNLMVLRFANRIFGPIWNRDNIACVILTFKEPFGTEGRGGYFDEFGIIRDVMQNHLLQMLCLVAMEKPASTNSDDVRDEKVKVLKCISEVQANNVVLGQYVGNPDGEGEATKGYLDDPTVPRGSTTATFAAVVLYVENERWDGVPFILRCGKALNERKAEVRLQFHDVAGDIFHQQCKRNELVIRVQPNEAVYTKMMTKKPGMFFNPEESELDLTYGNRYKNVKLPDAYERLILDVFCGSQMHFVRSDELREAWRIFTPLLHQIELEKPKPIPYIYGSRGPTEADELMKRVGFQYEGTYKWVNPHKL
# Summary of the method: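 Lysates took test compound or DMSO for 30 min on ice, then were heated 3 min at 47, 50, 53 or 56 °C. After 3 min cooling at room temperature, insoluble material was spun out (17,000 g, 20 min). G6PD signal is expressed relative to the DMSO control.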
# HCT116 cells [5] = assay: Colony formation; format: cell-based, human; conditions: increasing doses
# T cell lineages = assay: LC-MS quantification of NADPH and NADP+ pools, T cell lineages; format: cell-based
# Summary of the method: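 Suspension T cells (2×10^6 in 1 mL medium, 12-well plates) were incubated with the test compound. Metabolites were acid-extracted 5 min on ice and neutralised with NH4HCO3. After centrifugation (15 min, 16,000 rpm, 4 °C), supernatants were analysed for NADPH and NADP+ by LC-MS.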
# [6] = system: RBC = red blood cells (mouse); assay: LC-MS quantification of NADPH pools, RBCs; format: cell-based
# Summary of the method: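 Mouse blood was collected by cardiac puncture into heparin. Serum and buffy coat were removed after a 500 rpm spin at 4 °C, and cells were washed three times in PBS and used immediately in RPMI. Red cells (2×10^6 in 1 mL, 12-well plates) were incubated with the test compound, acid-extracted, neutralised with NH4HCO3, and analysed for NADPH by LC-MS.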
# [7] = system: mouse bone-marrow derived macrophages; assay: LC-MS quantification of NADPH pools, macrophages; format: cell-based
# neutrophils = assay: NADPH in neutrophils; format: cell-based
# Summary of the method: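 Mouse neutrophils were enriched by negative selection from femur/tibia bone marrow of 8–12 week old mice. Cells were cultured in RPMI with 10% heat-inactivated FBS, 5 mM HEPES and 2 mM EDTA. Metabolites were extracted after 30 min of PMA stimulation and analysed for NADPH by LC-MS.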
# [8] = system: G6PD in active mouse CD8+ and CD4+ T cells; assay: NADPH labeling, NADPH, NADP+ and 6-pg levels in active T cells; format: cell-based
# Summary of the method: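 Active CD8+ T cells (day 4–5 post-activation), including cells from G6PD-Tg mice and littermate controls, were treated 2 h with increasing test-compound doses, with a [1-2H]-glucose tracer for labeling. For reversibility, cells were pretreated 2 h, then moved to final media for 2 h. For absolute quantification, extracts were spiked with NADP+ or NADPH standards, and packed cell volume was taken as 1.5 µL per 2 × 10^6 cells. Analysis was by LC-MS, n = 3, two-tailed unpaired t-test.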
# [9] = system: oxPPP flux in active CD8+ T cells; assay: Absolute oxPPP flux by 14CO2 emission; format: cell-based, mouse; conditions: 10 μM, 4 h
# Summary of the method: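 Active mouse CD8+ T cells were used at day 4 post plate-bound anti-CD3/anti-CD28 stimulation, cultured with IL-2. Three million cells were incubated 4 h in a sealed flask with 0.1% DMSO or 10 μM test compound. Released 14CO2 was trapped in 10 M KOH, the reaction was stopped with 1 M HCl, and radioactivity was counted by scintillation. Flux (fmol h-1 cell-1) was normalised to cell number, labeling time and tracer fraction; mean ± SD, n = 5.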
# active CD8+ T cells [10] = assay: Fatty acid synthesis; format: cell-based, mouse; conditions: 2 h, [U-13C]glucose tracer
# [11] = system: active CD8+ and CD4+ T cells; assay: Intracellular ROS; format: cell-based, mouse; conditions: 2 h
# Summary of the method: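 Active mouse T cells were incubated 2 h with increasing test-compound concentrations, then stained with CellROX Green and a viability dye and analysed by flow cytometry.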
# [12] = system: mouse naïve CD8+ T cells stimulated by CD3/CD28 + IL-2; assay: T cell activation markers; format: cell-based; conditions: increasing concentrations
# Summary of the method: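 Naïve CD8+ T cells were isolated from mouse spleens as strained single-cell suspensions in PBS with 0.5% BSA and 2 mM EDTA. Cells were rested with IL-7 (50 U/mL) or stimulated 48 h on plate-bound anti-CD3 (10 µg/ml) plus anti-CD28 (5 µg/ml) in RPMI with 100 μM alanine and IL-2 (100 U/mL), with increasing test compound. Read-outs were Live/Dead Aqua viability, surface CD69 and CD25, and FSC-A size. Two independent experiments were run.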
# CD8+ T cells [13] = assay: CD8+ T cell proliferation by Cell Trace Violet dilution; format: cell-based, mouse; conditions: day 4 post-activation
# Summary of the method: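 Naïve CD8+ T cells were isolated from mouse spleen by magnetic bead selection and stained with CellTrace Violet. Cells were kept naïve with IL-7 or stimulated with anti-CD3/anti-CD28 + IL-2, in increasing test-compound concentrations. Cells were refed at days 2 and 3. At day 4, dye dilution was read by flow cytometry with propidium iodide as viability stain; 2 independent experiments.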
# CD8+ T cells [14] = assay: CD8+ T cell viability; format: cell-based, mouse
# CD4+ T cells = assay: CD4+ T cell proliferation by CFSE dilution; format: cell-based, mouse; conditions: day 3 post-activation
# Summary of the method: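 In a Treg suppression set-up, mouse Tconv cells were labeled with CFSE and Treg cells with CellTrace Violet. Tconv cells were stimulated with irradiated antigen-presenting cells plus CD3ε mAb (1 µg/mL). After 72 h, proliferation was read by flow cytometry as dye dilution.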
# active CD8+ T cells [15] = assay: Intracellular cytokines in active CD8+ T cells; format: cell-based, mouse; conditions: PMA + IO, increasing doses
# Summary of the method: (§3)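 Mouse CD4+ or CD8+ T cells were activated 48 h with plate-bound anti-CD3 (10 µg/ml)/anti-CD28 (5 µg/ml), IL-2 (100 U/mL) and 100 μM alanine, then kept in IL-2 and used at day 4–5. Cells were restimulated 6 h with PMA (20 ng/ml) + ionomycin (1 ug/ml), GolgiStop and increasing test-compound concentrations. After Live/Dead Aqua, CD4/CD8a surface staining, fixation and permeabilisation, IFNγ, TNFα and IL-2 were read by flow cytometry.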
# active CD4+ T cells = assay: Intracellular cytokines in active CD4+ T cells; format: cell-based, mouse; conditions: PMA + IO, increasing doses
# Summary of the method: as §3
# [16] = system: CD4+ T cells (Foxp3+ iTreg); assay: Foxp3+ iTreg formation and proliferation; format: cell-based, mouse; conditions: CD3/CD28 stimulation in the presence of TGF-β
# [17] = system: bone marrow derived macrophages; assay: Intracellular cytokines and iNOS in bone marrow derived macrophages; format: cell-based, mouse
# Summary of the method: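 Mouse bone-marrow progenitors from femur and tibia were matured in DMEM with 10% FBS and 20% L929-conditioned medium. Macrophages were stimulated 6 h with LPS (100 ng/mL) + IFNγ (20 ng/mL), with GolgiStop and increasing test-compound concentrations. Cells were stained with Live/Dead Aqua, fixed and permeabilised, and stained for TNFα, IL-6 and iNOS before flow cytometry; 2 independent experiments.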
# mouse neutrophils = assay: Neutrophil oxidative burst assay; format: cell-based; conditions: PMA 100 nM, 50 μM
# Summary of the method: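 Mouse bone-marrow neutrophils were plated at 2 × 10^5 cells/well in bicarbonate-free RPMI 1640 on Cell-Tak-coated wells, spun 200 × g for 1 min and rested 1 h at 37 °C. Test compound (50 µM) or vehicle was added just before the run. Oxidative burst was triggered with PMA (100 nM), and rotenone + antimycin A (0.5 µM each) were added at t = 20 min. OCR was measured by extracellular flux analysis; n = 6.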
# human neutrophils = assay: Neutrophil oxidative burst assay; format: cell-based; conditions: PMA 100 nM, 50 μM
# Summary of the method: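 Human neutrophils were plated at 5 × 10^4 cells/well in RPMI 1640 with 0.1% human serum albumin on Cell-Tak-coated wells, spun 200 × g for 1 min and rested 1 h at 37 °C. Test compound (50 µM) or vehicle was added just before the run. Burst was triggered with PMA (100 nM), and OCR was measured by extracellular flux analysis; n = 6.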
# HCT116 cells [18] = assay: Metabolomics in wild-type and ΔG6PD HCT116 cells; format: cell-based, human; conditions: 50 μM, 2 h
# Summary of the method: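 Adherent cells were grown to 80% confluency. Medium containing test compound was added, and cells were held at 37 °C in 5% CO2 for 2 h. Extraction was at −20 °C for ~30 min, after which wells were scraped and extracts centrifuged (16,000 rpm, 15 min, 4 °C). Supernatants were stored at −80 °C and analysed by LC-MS.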
# CD8+ T cells [19] = assay: Untargeted metabolomics on CD8+ T cells; format: cell-based, mouse; conditions: active CD8+ T cells, 2 h
# Summary of the method: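 Active mouse CD8+ T cells were treated 2 h with the test compound. Water-soluble metabolites were extracted and profiled by LC-MS; mean, n = 3. Metabolites with fold-change > 4 were flagged.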
# Chain of recombinant human G6PD (P11413 28-515): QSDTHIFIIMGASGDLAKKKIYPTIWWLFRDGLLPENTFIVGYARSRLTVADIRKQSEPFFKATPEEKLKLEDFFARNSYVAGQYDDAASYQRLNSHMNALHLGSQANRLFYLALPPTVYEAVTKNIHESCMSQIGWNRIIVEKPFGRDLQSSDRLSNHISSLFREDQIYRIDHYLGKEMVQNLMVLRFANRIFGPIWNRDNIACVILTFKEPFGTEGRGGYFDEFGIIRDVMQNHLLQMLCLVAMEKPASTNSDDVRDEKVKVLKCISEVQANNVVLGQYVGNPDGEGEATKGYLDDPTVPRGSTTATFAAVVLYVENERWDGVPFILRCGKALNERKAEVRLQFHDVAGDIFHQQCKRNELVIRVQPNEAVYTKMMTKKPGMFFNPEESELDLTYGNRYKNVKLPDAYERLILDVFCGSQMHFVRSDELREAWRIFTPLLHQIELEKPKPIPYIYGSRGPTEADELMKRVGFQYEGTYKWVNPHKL
smiles,measurement,setting,value
"N#Cc1cc(Nc2ncc3c(n2)CCCCC3=O)cs1 [G6PDi-1, 4-([5-oxo-6H,7H,8H,9H-cyclohepta[d]pyrimidin-2-yl]amino)thiophene-2-carbonitrile]",mode of binding to G6PD,recombinant human G6PD; in vitro dilution experiments and competition assays against both substrates,reversibly and non-competitively
same,dose-dependent decrease in 6-pg levels,"[1]; HepG2 cells, dose response",dose-dependent decrease
same,IC50,"[1]; Homo sapiens, HepG2, read-out: IC50 for decrease in 6-pg levels",~13 µM
same,suppression of 6-pg levels,[2],much more effectively suppressed
same,dose-dependent decrease in 2H transfer to NADPH's active hydride,[3]; dose response,dose-dependent decrease
same,dose-dependent decrease in 2H transfer to C16:0,[4],dose-dependent decrease
same,NADPH pools,HCT116 and HepG2 cells; HCT116 and HepG2 cells,largely unperturbed
same,NADP+/NADPH,"HCT116 and HepG2 cells; HCT116 cells, dose response",dose-dependent increase
same,thermal stabilization of G6PD,G6PD in HepG2 lysates,significant thermal stabilization
same,colony formation,HCT116 cells [5],dose-dependent decrease
same,decrease in NADPH,T cell lineages,greater than 10 fold
same,sensitivity of NADPH pools,[6],fairly sensitive
same,effect on NADPH,[7],did not decrease
same,effect on NADPH,neutrophils,did impact NADPH
same,"time to restoration of NADPH, NADP+ and 6-pg levels after removing the inhibitor",[8]; activated CD8+ T cells,≤ 2 h
same,effect of G6PD overexpression on dose response of NADPH and NADP+,[8]; active CD8+ T cells from G6PD-Tg mice vs littermate controls,markedly shifted the dose response
same,"time to onset of effects on NADPH labeling and NADP+, NADPH and 6-pg levels","[8]; active CD8+ T cells, 50 μM",≤ 10 min
same,NADPH and 6-pg levels,[8]; mouse CD8+ and CD4+ T cells day 4–5 post-activation,decreased
same,2H transfer from glucose to NADPH,"[8]; mouse CD8+ and CD4+ T cells day 4–5 post-activation, 10 μM, [1-2H]-glucose",completely blocked
same,absolute oxPPP flux,[9],blocked
same,fatty acid synthesis,active CD8+ T cells [10],nearly completely ablated
same,reactive oxygen species (ROS),[11],elevated
same,upregulation of activation markers and activation-dependent increase in cell size,[12],did not alter
same,activation-dependent proliferation,CD8+ T cells [13],minimal effect
same,viability,CD8+ T cells [14],minimal effect
same,proliferation of CD4+ T cells,CD4+ T cells,minimal effect
same,IFNγ and TNF-α production,active CD8+ T cells [15],blocked
same,IL-2 and TNF-α production,active CD4+ T cells,blocked
same,formation and proliferation of Foxp3+ cells,[16],unaffected
same,LPS-induced pro-inflammatory cytokine production or iNOS upregulation,[17],did not decrease
same,oxidative burst (oxygen consumption rate),mouse neutrophils,decreased
same,oxidative burst (oxygen consumption rate),human neutrophils,decreased
same,off-target metabolic effects,HCT116 cells [18],some potential off-target effects on purine nucleosides
same,specificity of metabolic effects,CD8+ T cells [19],clean on-target activity
"CN(c1cccc(C#N)c1)c1ncc2c(n1)CCCC2=O [G6PDi-neg-ctrl, 3-[methyl(5-oxo-5,6,7,8-tetrahydroquinazolin-2-yl)amino]benzonitrile]",in vitro activity against human G6PD,recombinant human G6PD,lacked any activity
"Cc1cccc(Nc2ncc3c(n2)CCCC3=O)c1 [G6PDi-precursor, 2-[(3-methylphenyl)amino]-5,6,7,8-tetrahydroquinazolin-5-one]",in vitro activity against human G6PD,recombinant human G6PD,low micromolar
"OC[C@H]1O[C@@H](Oc2cc(O)cc(/C=C/c3ccc(O)cc3)c2)[C@H](O)[C@@H](O)[C@@H]1O [polydatin, reference compound]",effect on 6-pg levels,"[1]; HepG2 cells, 50 μM, 2 h",failed to decrease
same,effect on NADPH active hydride labeling,"[3]; 50 μM, 2 h",failed to decrease
